# An excerpt weighted towards active compounds, which were near 2.8% of everything screened.
# EP2 modulator – EP2 receptor modulators, cAMP readout, primary screen, cell-based, HTRF cAMP, PGE2 stimulation; AID 940, 2007; Prostaglandin E2 receptor EP2 subtype (Homo sapiens), P43116; hit rate 0.83% among 260,000; EP2-expressing cells, cAMP HTRF FRET, PGE2 co-stimulation; induction, % at 25 µM;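 active = compounds whose cAMP rise, as percent of the full-agonist control response, exceeds 60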;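 note: rat C6 glioma line stably carrying human EP2 under a CMV promoter; the protocol text gives 20 µM as final concentration; 100% = response of wells given 1 µM PGE2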
# NPY Y2 blocker – NPY-Y2 receptor antagonists, primary screen, cell-based; inhibition, % at 2.7 µM; Neuropeptide Y receptor type 2 (Homo sapiens), P49146; NPY-Y2 expressing cells, antagonist mode; AID 793, 2007; hit rate 0.99% among 140,000; in the data active = inhibition above about 17%;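 note: 0% = vehicle with agonist challenge and 100% = reference antagonist with challenge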
# Target sequence (P49146 whole entry, looked up): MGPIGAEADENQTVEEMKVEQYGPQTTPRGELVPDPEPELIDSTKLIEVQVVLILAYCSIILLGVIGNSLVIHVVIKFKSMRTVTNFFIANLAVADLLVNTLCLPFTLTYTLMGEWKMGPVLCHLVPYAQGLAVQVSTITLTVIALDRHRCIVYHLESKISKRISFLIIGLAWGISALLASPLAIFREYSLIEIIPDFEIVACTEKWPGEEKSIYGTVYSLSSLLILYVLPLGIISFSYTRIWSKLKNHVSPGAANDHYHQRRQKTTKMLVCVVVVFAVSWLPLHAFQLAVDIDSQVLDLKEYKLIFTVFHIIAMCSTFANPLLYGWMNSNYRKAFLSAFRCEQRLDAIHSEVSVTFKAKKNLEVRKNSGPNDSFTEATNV
# NPY2 pot ag – NPY-Y2 potentiators or agonists, primary screen, cell-based. cells expressing NPY-Y2, potentiator/agonist read-out. Neuropeptide Y receptor type 2 (Homo sapiens), P49146. activation, % at 3.6 µM. hit rate 0.45% among 220,000; in the data active = activation above about 27%;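 note: cells stimulated with NPY near EC25 plus isoproterenol at EC100; 0% = vehicle plus submaximal agonist and 100% = vehicle plus saturating agonist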
# PGE2 EP2 inh – human EP2 receptor antagonists, primary screen, TR-FRET cAMP, C6 glioma cells; inhibition, % at 25 µM; C6 glioma cells expressing human EP2; cells stimulated with saturating PGE2; hit rate 0.52% among 260,000; Prostaglandin E2 receptor EP2 subtype (Homo sapiens), P43116;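 active = percent inhibition above 40 after rounding to a whole number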;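 note: rat C6 glioma host cells with rolipram phosphodiesterase inhibitor present; the protocol text gives 20 µM as final concentration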
# NPY-Y1 antag – NPY-Y1 receptor antagonists, primary screen, cell-based. Neuropeptide Y receptor type 1 (Homo sapiens), P25929. HEK293-CNG Y1 cells, membrane potential fluorescence; NPY at EC95, then isoproterenol. inhibition, % at 3.6 µM. hit rate 1% among 200,000;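 active = inhibition above the campaign mean inhibition of all tested compounds plus 3 SD, cut at about 20% in these data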;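 note: 0% = DMSO wells given NPY plus isoproterenol and 100% = isoproterenol alone without NPY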
#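 Material: HEK293 Y1/CNG channel cell line | Also added: NPY (25 nM), isoproterenol (1 µM), Ro 20-1724 (25 µM) | Compound: One concentration, 3.6 µM, in 0.4% DMSO | Schedule: 3 h dye uptake, 1 h room-temperature compound, 45 min post-isoproterenol | Signal: Membrane-potential fluorescent dye readout | Read-out: % inhibition of NPY effect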
# NPY-Y1 PAM-ag – NPY-Y1 receptor potentiators or agonists, primary screen, cell-based; Neuropeptide Y receptor type 1 (Homo sapiens), P25929; NPY-Y1 expressing cells, potentiator/agonist activation; activation, % at 3.6 µM; hit rate 0.37% among 220,000; in the data active = activation above about 33%, passing the limit was not always enough;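 note: cells stimulated with NPY at EC10 then isoproterenol at EC100; 0% = low agonist plus stimulus and 100% = saturating agonist plus stimulus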
# EP2 cAMP induct – cAMP induction in EP2, EP4, beta2-AR and parental cells, confirmation, counter-screen for EP2 modulator project, cell-based, five parallel assays, C6 glioma, HEK293; shares compounds with EP2 modulator; cAMP HTRF induction; plus low (about EC15) PGE2 agonist; calls only at 20 µM (by protocol); hit rate 47% among 1,300; AID 1080, 2008;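 active = cAMP induction above 50% in the main assay while under 30% in all four parallel counter assays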;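 note: rat C6 glioma cells stably expressing human EP2 receptor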
# * = called active by the depositor; i = inactive; x = no result shown; + = active, no number; ! = not active in a repeat.
SMILES,EP2 modulator,NPY Y2 blocker,NPY2 pot ag,PGE2 EP2 inh,NPY-Y1 antag,NPY-Y1 PAM-ag,EP2 cAMP induct
CC(C)CCNC(=O)c1c(N)n(CC2CCCO2)c2nc3ccccc3nc12 (centres undefined),69*,3,1,4,6,-15,+
CC(=O)N1CCCc2cc(C(O)CN3CC=C(c4ccc(F)cc4)CC3)ccc21 (centres undefined),-60,x,x,10,x,x,x
Cc1ccc(NP(=O)(Oc2ccccc2F)Oc2ccccc2F)cc1,44,1,4,7,6,22,x
CC[C@@H]1C(=O)OC[C@@H]1Cc1cncn1C,80*!,3,-7,16,1,-17,i
Cc1ccc(-c2nn(Cc3ccccc3)cc2C(=O)O)cc1,0,x,-6,2,x,-1,x
Nc1ccc(Cl)cc1C(=O)c1ccccc1Cl,67*,5,-3,13,1,5,+
COC(=O)[C@]1(C)C[C@H]1[C@H](NP(=O)(c1ccccc1)c1ccccc1)c1ccccc1,-12,3,0,15,1,-34,x
Cc1ccc(OP(=O)(NCc2ccccc2)Oc2ccc(C)cc2)cc1,7,12,27,9,8,-2,x
CCN(CCN(C)C)C(=O)Cc1c(C)nc(-c2ccccc2)nc1OC,-59,x,x,5,x,x,x
CCN1CCN(Cc2ccc(C)cc2)CC1,6,0,-12,6,9,5,x
CCCCCCCCCc1ccc(O)cc1,55,x,x,9,x,x,i
NC(=NCCC[C@H](N)C(=O)O)N[N+](=O)[O-],86*!,x,x,12,x,x,i
O=C(c1cn(Cc2ccccc2)c2ccccc12)C1CC1,65*,x,-3,12,2,-8,i
Cc1ccc2c(c1)C1CN(C)CCC1N2C(=O)c1cccnc1Cl (centres undefined),25,x,-2,4,x,15,x
CN(C)CCN(C)C(=O)Cc1csc(-c2ccccc2F)n1,-5,x,x,5,x,x,x
Clc1ccccc1C1NCc2ccccc2-n2cccc21 (centres undefined),68*,x,-7,7,5,3,+
Cc1ccc(CN2C(=O)CN=C(c3ccccc3)c3ccccc32)cc1,68*,5,11,5,0,-4,i
COc1ccc(-n2c(C)nc3c(Br)cc(Br)cc3c2=O)cc1,28,x,x,16,x,x,x
C[C@]12CCC(=O)C=C1CCC1C2CC[C@@]2(C)C1CC[C@@H]2O (some centres undefined),73*,x,x,4,x,x,+
Nc1ccc(Br)cc1C(=O)c1ccccc1,83*,x,-22,2,6,-12,+
COc1ccc2c3c1OC1C(OC)C=CC4C(C2)CN(C)CC341 (centres undefined),-21,x,x,23,x,x,x
COc1ccc(-n2c(SCCN3CCCCC3)nc3ccccc3c2=O)cc1,-8,x,x,8,x,x,x
CN1CCN(C(=O)COc2cccc3ccccc23)CC1,-52,x,x,16,x,x,x

# Source: PubChem (several laboratories)
